How the values were obtained:
[1] = molecular target: T1, Muscarinic acetylcholine receptor M2 (Homo sapiens) (UniProt P08172); test: Antagonist activity at human muscarinic M2 receptor expressed in HEK293 cells co-expressing HA-Galphaq/i5 assessed as inhibition of carbachol-induced IP1 accumulation pre-incubated for 30 mins followed by carbachol addition and measured after 1 hr by HTRF assay; format: functional, cell-based
T1 sequence (whole entry): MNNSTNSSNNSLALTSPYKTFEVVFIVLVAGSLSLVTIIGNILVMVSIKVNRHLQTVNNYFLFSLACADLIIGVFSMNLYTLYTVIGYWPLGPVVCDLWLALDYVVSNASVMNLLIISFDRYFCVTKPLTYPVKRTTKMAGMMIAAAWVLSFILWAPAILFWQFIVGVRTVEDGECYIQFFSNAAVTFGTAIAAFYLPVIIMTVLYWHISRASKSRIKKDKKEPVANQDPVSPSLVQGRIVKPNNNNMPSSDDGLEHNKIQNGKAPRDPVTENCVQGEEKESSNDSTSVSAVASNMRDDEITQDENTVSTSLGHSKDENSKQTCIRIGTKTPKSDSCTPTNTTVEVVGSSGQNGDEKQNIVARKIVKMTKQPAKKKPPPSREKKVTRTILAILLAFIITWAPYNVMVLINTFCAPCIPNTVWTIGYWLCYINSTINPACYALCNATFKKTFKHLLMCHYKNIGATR
In short: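 HEK-293 cells transiently cotransfected (receptor plus HA-tagged Gαqi5), detached after 1 day and seeded at 10,000 cells/well for 24 h at 37 °C. Duplicates.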

[2] = molecular target: T2, Muscarinic acetylcholine receptors; M2 & M3 (Homo sapiens) (UniProt P20309+P08172); test: Selectivity ratio of Ki for human muscarinic M3 receptor expressed in stable CHO-K1 cells to Ki for human muscarinic M2 receptor expressed in stable CHO-K1 cells; format: cell-based
[3] = molecular target: T3, Muscarinic acetylcholine receptor M2 and M5 (Homo sapiens) (UniProt P08172+P08912); test: Selectivity ratio of Ki for human muscarinic M5 receptor expressed in stable CHO-K1 cells to Ki for human muscarinic M2 receptor expressed in stable CHO-K1 cells; format: cell-based
[4] = molecular target: Muscarinic acetylcholine receptor M2 and M4 (Homo sapiens) (UniProt P08173+P08172); test: Selectivity ratio of Ki for human muscarinic M4 receptor expressed in CHO-K9 cells to Ki for human muscarinic M2 receptor expressed in CHO-K9 cells; format: cell-based
In short: (§1)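 Ratio of mean Ki values. Each Ki came from an individual [3H]NMS competition experiment at the given CHO-hMxR subtype, converting IC50 to Ki by Cheng-Prusoff before averaging.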

[5] = molecular target: Muscarinic acetylcholine receptors; M1 & M2 (Homo sapiens) (UniProt P11229+P08172); test: Selectivity ratio of Ki for human muscarinic M1 receptor expressed in CHO-K9 cells to Ki for human muscarinic M2 receptor expressed in CHO-K9 cells; format: cell-based; in short: as §1
[6] = molecular target: T4, Muscarinic acetylcholine receptor M5 (Homo sapiens, UniProt P08912); test: Displacement of [3H]-NMS from human muscarinic M5 receptor expressed in CHO-K9 cells after 3 hrs by microbeta2 scintillation counting method; format: cell-based
T4 sequence (P08912 whole entry): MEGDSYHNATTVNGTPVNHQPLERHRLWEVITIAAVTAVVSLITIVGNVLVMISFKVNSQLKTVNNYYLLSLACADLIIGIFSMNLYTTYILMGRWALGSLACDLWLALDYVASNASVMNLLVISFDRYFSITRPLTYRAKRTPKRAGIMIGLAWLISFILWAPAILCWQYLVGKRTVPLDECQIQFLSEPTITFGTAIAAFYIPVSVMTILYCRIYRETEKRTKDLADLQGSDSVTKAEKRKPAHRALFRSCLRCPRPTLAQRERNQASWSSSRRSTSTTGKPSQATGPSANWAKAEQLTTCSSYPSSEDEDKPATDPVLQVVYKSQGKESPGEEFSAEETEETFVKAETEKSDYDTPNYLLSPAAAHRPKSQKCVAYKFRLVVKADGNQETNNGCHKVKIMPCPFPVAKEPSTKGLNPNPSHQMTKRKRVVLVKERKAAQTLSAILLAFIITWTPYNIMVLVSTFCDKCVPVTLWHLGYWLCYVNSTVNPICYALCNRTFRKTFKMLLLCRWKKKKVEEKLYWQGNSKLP
In short: (§2)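 [3H]NMS competition binding on intact CHO-hMxR cells in L15 medium with 1% BSA, 3 h at 22 ± 1 °C with gentle shaking. [3H]NMS was 0.2 nM (M1, M2, M3), 0.1 nM (M4) or 0.3 nM (M5). […] Cells were lysed in urea/acetic acid/Triton and counted by liquid scintillation. Ki from Cheng-Prusoff. Triplicates, ≥3 experiments.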

[7] = molecular target: T5, Muscarinic acetylcholine receptor M2 (Homo sapiens, UniProt P08172); test: Displacement of [3H]-NMS from human muscarinic M2 receptor expressed in CHO-K9 cells after 3 hrs by microbeta2 scintillation counting method; format: cell-based; in short: as §2
T5 sequence (P08172 whole entry): T1 sequence (whole entry)

[8] = molecular target: Muscarinic acetylcholine receptor M3 (Homo sapiens, UniProt P20309); test: Displacement of [3H]-NMS from human muscarinic M3 receptor expressed in CHO-K9 cells after 3 hrs by microbeta2 scintillation counting method; format: cell-based; in short: as §2
[9] = molecular target: T2, Muscarinic acetylcholine receptors; M2 & M3 (Homo sapiens); test: Selectivity ratio of Ki for human muscarinic M3 receptor expressed in CHO-K9 cells to Ki for human muscarinic M2 receptor expressed in CHO-K9 cells; format: cell-based; in short: as §1
[10] = molecular target: T3, Muscarinic acetylcholine receptor M2 and M5 (Homo sapiens); test: Selectivity ratio of Ki for human muscarinic M5 receptor expressed in CHO-K9 cells to Ki for human muscarinic M2 receptor expressed in CHO-K9 cells; format: cell-based; in short: as §1
[11] = molecular target: T6, Muscarinic acetylcholine receptor M1 (Homo sapiens, UniProt P11229); test: Displacement of [3H]-NMS from human muscarinic M1 receptor expressed in CHO-K9 cells after 3 hrs by microbeta2 scintillation counting method; format: cell-based; in short: as §2
T6 sequence (P11229 whole entry): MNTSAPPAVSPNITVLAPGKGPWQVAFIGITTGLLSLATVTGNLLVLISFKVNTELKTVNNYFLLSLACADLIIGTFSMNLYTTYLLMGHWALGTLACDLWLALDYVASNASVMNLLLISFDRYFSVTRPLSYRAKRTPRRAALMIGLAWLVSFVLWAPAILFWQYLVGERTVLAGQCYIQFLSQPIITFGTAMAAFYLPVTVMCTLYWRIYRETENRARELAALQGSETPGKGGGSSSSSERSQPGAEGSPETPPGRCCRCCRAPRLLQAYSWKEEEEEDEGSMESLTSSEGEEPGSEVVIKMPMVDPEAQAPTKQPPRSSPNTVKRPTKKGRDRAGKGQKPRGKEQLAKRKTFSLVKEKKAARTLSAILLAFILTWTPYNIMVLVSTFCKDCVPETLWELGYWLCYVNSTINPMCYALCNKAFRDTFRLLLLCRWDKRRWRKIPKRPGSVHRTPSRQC

[12] = molecular target: T7, Muscarinic acetylcholine receptor M4 (Homo sapiens, UniProt P08173); test: Displacement of [3H]-NMS from human muscarinic M4 receptor expressed in CHO-K9 cells after 3 hrs by microbeta2 scintillation counting method; format: cell-based; in short: as §2
T7 sequence (P08173 whole entry): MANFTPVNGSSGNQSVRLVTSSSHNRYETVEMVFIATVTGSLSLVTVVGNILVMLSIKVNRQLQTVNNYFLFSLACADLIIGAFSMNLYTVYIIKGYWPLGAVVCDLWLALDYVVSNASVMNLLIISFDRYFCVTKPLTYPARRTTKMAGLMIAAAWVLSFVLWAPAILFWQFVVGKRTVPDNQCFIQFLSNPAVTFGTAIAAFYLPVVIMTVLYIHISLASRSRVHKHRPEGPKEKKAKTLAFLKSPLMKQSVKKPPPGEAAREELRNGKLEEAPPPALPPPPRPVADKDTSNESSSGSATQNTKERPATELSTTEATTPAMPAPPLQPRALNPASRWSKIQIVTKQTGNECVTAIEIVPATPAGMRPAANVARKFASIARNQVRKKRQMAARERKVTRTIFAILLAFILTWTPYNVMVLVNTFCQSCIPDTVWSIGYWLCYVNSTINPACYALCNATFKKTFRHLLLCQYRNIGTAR

Sequence of Muscarinic acetylcholine receptor M3 (P20309 whole entry): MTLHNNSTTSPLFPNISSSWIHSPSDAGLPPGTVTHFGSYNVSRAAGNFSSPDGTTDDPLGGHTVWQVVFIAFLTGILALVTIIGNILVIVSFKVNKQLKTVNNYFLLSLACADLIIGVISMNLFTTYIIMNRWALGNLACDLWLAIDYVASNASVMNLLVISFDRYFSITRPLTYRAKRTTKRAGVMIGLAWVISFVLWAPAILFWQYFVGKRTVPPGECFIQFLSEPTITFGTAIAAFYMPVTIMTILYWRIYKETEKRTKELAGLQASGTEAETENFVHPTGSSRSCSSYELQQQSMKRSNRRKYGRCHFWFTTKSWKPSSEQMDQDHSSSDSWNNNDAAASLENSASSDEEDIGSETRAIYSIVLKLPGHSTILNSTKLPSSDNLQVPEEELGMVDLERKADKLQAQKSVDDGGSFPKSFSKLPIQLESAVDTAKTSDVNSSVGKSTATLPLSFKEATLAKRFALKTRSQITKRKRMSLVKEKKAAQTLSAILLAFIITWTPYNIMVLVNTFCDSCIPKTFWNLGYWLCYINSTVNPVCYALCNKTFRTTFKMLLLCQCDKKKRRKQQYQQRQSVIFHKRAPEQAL
T2 sequence (P20309 whole entry, looked up, one chain of several): as the sequence (P20309 whole entry) above

Ratio Ki [2] | Ratio Ki [3] | Ratio Ki [4] | Ratio Ki [5] | Ki [6] | Ki [7] | Ki [8] | Ratio Ki [9] | Ratio Ki [10] | Ki [11] | Ki [12] | SMILES | inhibition [1]
 |  |  |  |  |  |  |  |  |  |  | CN1[C@@H]2CC[C@H]1C[C@@H](OC(=O)C(CO)c1ccccc1)C2 (stereo not given in full) | Dose-dependent effect
11 | 89 |  |  |  |  |  |  |  |  |  | CCCN(CCC)CC1CCCCN1CCNC(=O)N1c2ccccc2C(=O)Nc2cccnc21 (stereo not given) | 
 |  | 11 | 8.4 | 240 nM | 0.355 nM | 151 nM | 440 | 710 | 2.95 nM | 3.55 nM | CC(=O)N[C@@H](CCC(N)=O)C(=O)N[C@@H](C)C(=O)N[C@@H](CC(C)C)C(=O)NCCN1CCN(CCCCC2CCN(CC(=O)N3c4ccccc4NC(=O)c4ccccc43)CC2)CC1 | 
 |  | 1.7 | 2.2 | 1200 nM | 240 nM | > 10000 nM | > 36 | 4.4 | 537 nM | 417 nM | CC(=O)N[C@@H](CCC(N)=O)C(=O)N[C@@H](C)C(=O)N[C@@H](CC(C)C)C(=O)NCCCCC1CCN(CC(=O)N2c3ccccc3NC(=O)c3ccccc32)CC1 | 
 |  | 12 | 14 | 70.8 nM | 0.0794 nM | 27.5 nM | 260 | 780 | 1.41 nM | 1.12 nM | CC(=O)N[C@@H](CCCCN)C(=O)N[C@@H](Cc1ccc(O)cc1)C(=O)NCCN1CCN(CCCCC2CCN(CC(=O)N3c4ccccc4NC(=O)c4ccccc43)CC2)CC1 | 
 |  | 28 | 22 | 29.5 nM | 0.115 nM | 28.2 nM | 290 | 260 | 2.34 nM | 3.24 nM | CC(=O)N[C@@H](Cc1ccc(O)cc1)C(=O)N[C@@H](C)C(=O)N[C@@H](CCCCN)C(=O)NCCN1CCN(CCCCC2CCN(CC(=O)N3c4ccccc4NC(=O)c4ccccc43)CC2)CC1 | 
 |  | 5.4 | 9.6 | 295 nM | 0.24 nM | 61.7 nM | 270 | 1300 | 2.4 nM | 1.2 nM | CC(=O)N[C@@H](CCC(N)=O)C(=O)N[C@@H](CC(C)C)C(=O)NCCN1CCN(CCCCC2CCN(CC(=O)N3c4ccccc4NC(=O)c4ccccc43)CC2)CC1 | 
 |  | 6.6 | 1.8 | 708 nM | 46.8 nM | 10000 nM | 210 | 15 | 87.1 nM | 295 nM | CC(=O)N[C@@H](Cc1ccc(O)cc1)C(=O)N[C@@H](CCCCN)C(=O)NCCCCC1CCN(CC(=O)N2c3ccccc3NC(=O)c3ccccc32)CC1 | 
 |  | 17 | 6.5 | 501 nM | 12 nM | 5500 nM | 400 | 39 | 95.5 nM | 257 nM | CC(=O)N[C@@H](CCCNC(=N)N)C(=O)N[C@@H](CCCCN)C(=O)NCCCCC1CCN(CC(=O)N2c3ccccc3NC(=O)c3ccccc32)CC1 | 
 |  | 3.6 | 3.4 | 1510 nM | 309 nM | > 10000 nM | > 27 | 4.9 | 1050 nM | 1070 nM | CC(=O)N[C@@H](CCC(N)=O)C(=O)N[C@@H](CC(C)C)C(=O)NCCCCC1CCN(CC(=O)N2c3ccccc3NC(=O)c3ccccc32)CC1 | 
 |  | 1.9 | 4.7 | 120 nM | 20 nM | 1150 nM | 56 | 6.2 | 93.3 nM | 37.2 nM | CC(=O)N[C@@H](Cc1c[nH]c2ccccc12)C(=O)N[C@@H](C)C(=O)N[C@@H](Cc1ccc(O)cc1)C(=O)NCCCCC1CCN(CC(=O)N2c3ccccc3NC(=O)c3ccccc32)CC1 | 
 |  | 12 | 15 | 427 nM | 7.76 nM | 2690 nM | 350 | 56 | 115 nM | 89.1 nM | CC(=O)N[C@@H](CCCCN)C(=O)N[C@@H](C)C(=O)N[C@@H](CCCNC(=N)N)C(=O)NCCCCC1CCN(CC(=O)N2c3ccccc3NC(=O)c3ccccc32)CC1 | 
 |  | 35 | 20 | 33.9 nM | 0.0794 nM | 13.2 nM | 180 | 230 | 1.45 nM | 2.57 nM | CN1CC=C(c2nsnc2OCCCN2CCN(CCCCC3CCN(CC(=O)N4c5ccccc5NC(=O)c5ccccc54)CC3)CC2)CC1 | 
 |  | 3.7 | 14 | 1350 nM | 22.9 nM | 1380 nM | 59 | 62 | 302 nM | 79.4 nM | CC(=O)N[C@@H](C)C(=O)N[C@@H](C)C(=O)NCCCCC1CCN(CC(=O)N2c3ccccc3NC(=O)c3ccccc32)CC1 | 
 |  | 8.1 | 8.3 | 95.5 nM | 0.174 nM | 44.7 nM | 240 | 560 | 1.26 nM | 1.26 nM | CC(=O)N[C@@H](CCCCN)C(=O)N[C@@H](C)C(=O)N[C@@H](Cc1ccc(O)cc1)C(=O)NCCN1CCN(CCCCC2CCN(CC(=O)N3c4ccccc4NC(=O)c4ccccc43)CC2)CC1 | 

Reference: ChEMBL document CHEMBL4396879, “Conjugation of Short Peptides to Dibenzodiazepinone-Type Muscarinic Acetylcholine Receptor Ligands Determines M2R Selectivity” (J Med Chem, 2019)
